Source: PubChem BioAssay
Compounds with a hit are over-represented: about 1.9% of the library has one in this group of screens.
Hck-Nef inh: inhibitors of Nef-activated human Hck kinase, primary screen, biochemical, Z-Lyte FRET, 384-well, Hck-YEEI. Tyrosine-protein kinase HCK (Homo sapiens), P08631. Recombinant Hck-YEEI plus Nef, Z-Lyte FRET kinase assay. actives 0.68% (n = 220,000). AID 463187, 2010. inhibition, % at 20 µM;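 active = Hck-Nef kinase inhibition above about 50%, limit read from the data; inactive = inhibition below that limit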;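 note: 0% = DMSO with Hck plus Nef and 100% = Hck alone without Nef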
Runt-CBFb FRET: inhibitors of RUNX1 Runt–CBFb binding, primary screen, biochemical, FRET, Cerulean-Runt, Venus-CBFb, uHTS; inhibition, % at 20 µM; Cerulean-Runt/Venus-CBFb FRET ratio 530/480, 1 h; actives 0.46% (n = 220,000); Runt-related transcription factor 1 (Homo sapiens) + Core-binding factor subunit beta …;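 active = inhibition over about 50% at 20 µM in the single-dose screen, limit read from the data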;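 note: 0% = DMSO wells and 100% = excess unlabeled CBFb competitor control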
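Reagent – Venus-CBFb binding partner, 100 nM · Assay system – Cerulean-tagged RUNX1 Runt domain (FRET donor) fusion protein · Input – 100 nM per protein · Incubation – two 1 h room-temperature incubations shielded from light · Measured by – FRET fluorescence · Medium – Tris buffer pH 7.5 with salts and BSA · Benchmarks – unlabeled CBFb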
RanGTP-Impb inh: inhibitors of RanGTP-importin-beta interaction, primary screen, biochemical, FRET, CFP-Ran, YFP-importin-beta, homogeneous | Ran GTPase (GTP-bound) - importin-beta complex | cell-free CFP-Ran/YFP-importin-beta FRET ratio | inhibition, % (concentration not given with the values) | actives 1.1% (n = 300,000) | AID 2216, 2009;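 active = more than half of the replicate wells show a fall in the fluorescence ratio signal beyond about 16%, limit read from the data, passing the limit was not always enough; inconclusive = exactly half of the replicate wells pass the set limit; inactive = fewer than half of replicates pass the limit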;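 note: 0% = DMSO wells and 100% = Ran loaded with GDP instead of GTP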
Runt-SMMHC FRET: inhibitors of RUNX1 Runt–CBFb-SMMHC binding, primary screen, biochemical, FRET, Cerulean-Runt, Venus-CBFb-SMMHC, uHTS; Runt-related transcription factor 1 (Homo sapiens) + Core-binding factor subunit beta …; Cerulean-Runt/Venus-CBFb-SMMHC FRET ratio 530/480, 1 h; inhibition, % at 20 µM; actives 0.74% (n = 220,000);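 active = mean inhibition across duplicate retests at 20 µM reaching about 50%, limit read from the data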;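 note: 0% = DMSO wells and 100% = wells with excess untagged CBFb-SMMHC; inhibitors lower the FRET ratio by blocking Runt binding to CBFb-SMMHC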
YIC FRET counter: YIC intramolecular FRET probe signal interference, dose response, counter-screen for RanGTP-importin-beta inhibitor project, biochemical, fluorescence FRET; shares compounds with RanGTP-Impb inh; actives 40% (n = 1,000); Purified YIC probe, intramolecular FRET ratio YFP/CFP; IC50, µM;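 active = fitted half-maximal inhibitory concentration no more than tenfold above the top dose tested; inconclusive = flat fit with 30 to 70% activity, or poor fit; inactive = half-maximal concentration beyond tenfold above the top dose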
Hck-Nef confirm: retest of Hck:Nef kinase inhibitor hits, confirmation, biochemical, Z-Lyte FRET, 384-well, p-Tyr peptide counterscreen; shares compounds with Hck-Nef inh; Recombinant Hck-YEEI:Nef, Z-Lyte FRET kinase assay; calls only at 10 µM; actives 28% (n = 1,300); AID 463188, 2010;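 active = average inhibition of at least 50%, with Z-scores no higher than 3 in both the phospho-tyrosine peptide and fluorescence counterscreens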
* = called active by the depositor; i = inactive; ? = inconclusive; · = no result shown; + = active, no number.

SMILES	Hck-Nef inh	Runt-CBFb FRET	RanGTP-Impb inh	Runt-SMMHC FRET	Hck-Nef confirm	others
COc1ccccc1C(=O)C1CCCN(C(=O)c2cnn(C(C)C)c2)C1 (stereo unspecified)	·	·	3	·	·
CC(=O)Cn1cnc2c(sc3nc(C)cc(C)c32)c1=O	17	1	-2	-2	·
NS(=O)(=O)c1ccc(CCNC(=O)CSc2nc3ccccc3c(=O)n2CC2CCCO2)cc1 (stereo unspecified)	·	·	0	·	·
O=C(O)c1cn(Cc2cccnc2)c(=O)c2ccccc12	15	-1	18*	1	·	YIC FRET counter=>50
Cc1ccc(NC(=O)COC(=O)/C=C/c2ccc(Br)o2)cc1S(=O)(=O)N(C)C	53*	0	4	-3	i
Cc1ccc(-n2c(O)c(C=Nc3ccccc3-c3n[nH]c(=S)[nH]c3=O)c3ccccc3c2=O)cc1C	84*	-6	-1	-4	+
O=C(O)c1cc(-c2ccco2)nn1-c1ccc(Cl)cc1	35	28	6	14	·
COc1ccc(CCNc2c3ccccc3nc3ccccc23)cc1OC	56*	110*	43*	134*	i	YIC FRET counter=14*
COc1ccc(CC(NC(C)=O)C(=O)NC2CCN(C(=O)c3ccccc3F)CC2)cc1 (stereo unspecified)	·	·	-3	·	·
Cc1ccc(/C=C2/C(=O)c3ccc(C(=O)O)cc3C2=O)o1	41	32	19*	19	·	YIC FRET counter=>50
c1ccc(-c2cc(-c3nnc4n3N=C(c3ccc5ccccc5c3)CS4)[nH]n2)cc1	54*	-2	-2	-6	+
CCC(C)NC(=O)CCC(=O)Nc1ccc2nc(N3CC(C)CC(C)C3)cc(C)c2c1 (stereo unspecified)	52*	-2	2	-2	i
CCN1CCc2c(sc(NC(=O)Cc3ccccc3)c2C(=O)OC)C1	·	·	42*	·	·	YIC FRET counter=>50
Cc1ccc(N/N=C/c2c(C)c(C#N)c(=O)n(C)c2O)cc1C	77*	-1	-4	-8	i
Cc1cc(C)c2c(c1)/C(=c1/sc3n(c1=O)CN(c1ccccc1)CN=3)C(=O)N2	54*	-2	54*	0	i	YIC FRET counter=>50
Cc1ccccc1/C=N/Nc1ccnc2cc(Cl)ccc12	8	-23	23*	-34	·	YIC FRET counter=>50
O=C(N/N=C\c1coc2ccccc2c1=O)c1ccco1	83*	-1	0	2	+
COc1ccc2[nH]c3c(N4CCc5ccccc5C4)ncnc3c2c1	20	-1	2	-5	·
CCc1cc(=S)n2c([nH]c3ccccc32)c1C#N	71*	32	3	24	i
COc1cc(OC)c(/C=N/NC(=O)c2ccc(NC(C)=O)cc2)cc1Br	55*	2	0	3	i
O=c1c2ccccc2nc(-c2ccccc2)n1Cc1ccco1	2	4	-2	7	·
Cc1nn(C(=O)c2ccco2)c(C)c1Sc1ccc(Br)cc1	1	-1	0	-2	·
COc1cc(/C=C(\C#N)C(=O)NC2CCCCC2)ccc1OCc1ccc(C(=O)O)cc1	52*	1	21*	2	i
Cc1ccc(C)c(-n2c3nc(=O)[nH]c(=O)c-3cc3cc([N+](=O)[O-])ccc32)c1	4	45	·	12	·
CCOC(=O)c1cc2c(=O)n3ccccc3nc2n(CC2CCCO2)c1=NC(C)=O (stereo unspecified)	193*	42	71*	59*	·
